Consider five molecules from PMC5183561 (European journal of pharmacology, 2016).

Usually pKi stands for −log10 of the Ki, conventionally taken in molar units.

Series [1] has as its target T1, recombinant human kappa opioid receptor (Homo sapiens, UniProt P41145). As to the kind of experiment: Stimulated [35S]GTPγS binding, CHOkappa membranes. The format is biochemical. On the technique in general: GTPγS resists hydrolysis and so accumulates on activated G proteins.
Series [2] deals with mu-RLuc/Gβ1-RGFP (Homo sapiens, UniProt P35372). As to the kind of experiment: BRET mu/G-protein interaction, SH-SY5Y membranes. The format is biochemical. As to conditions: intrinsic activity, dermorphin = 1.00.
In series [3] the target is human recombinant mu receptor (Homo sapiens, UniProt P35372). As to the kind of experiment: Calcium mobilization, CHO cells coexpressing mu and Gαqi5. The class given is cell-based. Background: A change in cytosolic calcium serves as a functional read-out for many receptors and channels.
Sequence of human recombinant mu receptor (P35372 whole entry): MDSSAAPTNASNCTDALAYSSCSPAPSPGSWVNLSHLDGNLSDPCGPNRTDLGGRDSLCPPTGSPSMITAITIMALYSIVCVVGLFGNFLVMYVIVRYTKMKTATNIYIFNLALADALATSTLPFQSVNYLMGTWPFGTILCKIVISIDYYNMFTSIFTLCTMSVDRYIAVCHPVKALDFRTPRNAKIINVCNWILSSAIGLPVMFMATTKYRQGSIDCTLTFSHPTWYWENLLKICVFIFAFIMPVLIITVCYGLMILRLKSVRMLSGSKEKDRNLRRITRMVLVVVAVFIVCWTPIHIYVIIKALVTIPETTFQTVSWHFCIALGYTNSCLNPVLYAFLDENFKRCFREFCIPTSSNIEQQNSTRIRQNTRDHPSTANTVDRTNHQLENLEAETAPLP
Series [4] has as its target human recombinant kappa receptor (Homo sapiens, UniProt P41145). Briefly: Calcium mobilization, CHO cells coexpressing kappa and Gαqi5. As to conditions: intrinsic activity, dynorphin A = 1.00. The format is cell-based.
Series [5] deals with recombinant human delta opioid receptor (Homo sapiens, UniProt P41143). As to the kind of experiment: Stimulated [35S]GTPγS binding, CHOdelta membranes. The format is biochemical. As to conditions: intrinsic activity, DPDPE = 1.00, n≥5.
Sequence of recombinant human delta opioid receptor (P41143 whole entry): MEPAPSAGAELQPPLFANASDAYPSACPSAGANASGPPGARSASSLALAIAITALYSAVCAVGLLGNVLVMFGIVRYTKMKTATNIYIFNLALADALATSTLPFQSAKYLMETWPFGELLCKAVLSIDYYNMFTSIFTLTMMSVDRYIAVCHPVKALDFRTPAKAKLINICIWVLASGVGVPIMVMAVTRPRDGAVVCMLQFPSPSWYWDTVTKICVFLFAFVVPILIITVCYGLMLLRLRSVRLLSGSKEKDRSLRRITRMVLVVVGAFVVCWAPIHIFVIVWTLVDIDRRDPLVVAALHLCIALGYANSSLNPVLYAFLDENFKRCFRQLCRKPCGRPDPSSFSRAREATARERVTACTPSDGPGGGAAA
In series [6] the target is NOP-RLuc/Gβ1-RGFP (Homo sapiens, UniProt P41146). As to the kind of experiment: BRET NOP/G-protein interaction, HEK-293 membranes. The format is biochemical. Background: Bioluminescence resonance energy transfer reports proximity on the nanometre scale.
The test system of series [7] is NOP over opioid receptors. Briefly: In vitro functional assays, NOP selectivity summary. Set-up: species or system human. As to conditions: range over functional assays.
The target in series [8] is recombinant human mu opioid receptor (Homo sapiens, UniProt P35372). As to the kind of experiment: Stimulated [35S]GTPγS binding, CHOmu membranes. The class given is biochemical.
Sequence of recombinant human mu opioid receptor (P35372 whole entry): as the sequence (P35372 whole entry) above
For series [9], the system named is NOP and classical opioid receptors. Briefly: Calcium mobilization, summary over the four cell lines. The class given is cell-based, human.
The target in series [10] is NOP-RLuc/β-arrestin 2-RGFP (Homo sapiens, UniProt P41146). As to the kind of experiment: BRET NOP/β-arrestin 2 interaction, HEK-293 whole cells. The class given is cell-based.
In series [11] the target is T2, human recombinant NOP receptor (Homo sapiens, UniProt P41146). As to the kind of experiment: Stimulated [35S]GTPγS binding, CHONOP membranes. The class given is biochemical. As to conditions: intrinsic activity, N/OFQ = 1.00, n≥5.
T2 sequence (P41146 whole entry): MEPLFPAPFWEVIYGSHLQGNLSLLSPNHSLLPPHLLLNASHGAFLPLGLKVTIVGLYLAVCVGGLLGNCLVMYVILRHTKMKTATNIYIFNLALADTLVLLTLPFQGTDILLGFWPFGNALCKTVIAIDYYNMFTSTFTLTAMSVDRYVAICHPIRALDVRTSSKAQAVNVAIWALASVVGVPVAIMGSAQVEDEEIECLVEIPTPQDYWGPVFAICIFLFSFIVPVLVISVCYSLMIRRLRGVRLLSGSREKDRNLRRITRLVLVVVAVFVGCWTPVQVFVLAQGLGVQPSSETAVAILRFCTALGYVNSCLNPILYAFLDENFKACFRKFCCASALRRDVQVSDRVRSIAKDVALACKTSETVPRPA
Series [12] relates to rhesus monkeys (Macaca mulatta). As to the kind of experiment: Warm water tail-withdrawal assay in monkeys. The class given is in vivo. As to conditions: n = 4; for duration of antinociception: 50°C water.
Series [13] deals with T2, human recombinant NOP receptor. As to the kind of experiment: Calcium mobilization, CHO cells coexpressing NOP and Gαqi5. The class given is cell-based.
The subject of series [14] is rhesus monkeys (Macaca mulatta). As to the kind of experiment: Scratching responses in monkeys after intrathecal administration. The format is in vivo. As to conditions: 3 nmol i.t., any time point, n = 4.
Series [15] concerns NOP and classical opioid receptors. As to the kind of experiment: Receptor binding studies, summary over all four receptors. More on the design: species or system human. As to conditions: at all receptors (NOP, mu, kappa, delta), vs [Dmt^1]N/OFQ(1-13)-NH2. The method in brief: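 CHO membranes expressing human receptors (20–40 μg protein) were incubated 1 h at room temperature in 50 mM Tris, 0.5% BSA with test compound (1 pM–10 μM). […] Bound ligand was collected by filtration on PEI-soaked GF/B filters.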

In series [16] the test system is rhesus monkeys (Macaca mulatta). Briefly: Overt side effects. The class given is in vivo. As to conditions: 0.3-3 nmol i.t.
Series [17] addresses mu-RLuc/β-arrestin 2-RGFP (Homo sapiens, UniProt P35372). Briefly: BRET mu/β-arrestin 2 interaction, SH-SY5Y whole cells. The class given is cell-based. As to conditions: intrinsic activity, dermorphin = 1.00, inactive = inactive up to 1 μM.
Series [18] concerns the target delta receptor (Homo sapiens, UniProt P41143). As to the kind of experiment: Calcium mobilization, CHO cells coexpressing delta and GαqG66Di5. The class given is cell-based.
In series [19] the target is T1, recombinant human kappa opioid receptor. As to the kind of experiment: Displacement binding of [3H]-DPN, CHOkappa cell membranes. As to conditions: vs [Dmt^1]N/OFQ(1-13)-NH2.
The target in series [20] is T3, human recombinant mu opioid receptor (human, UniProt P35372 1-400). As to the kind of experiment: radioligand binding.
T3 sequence (P35372 whole entry): as the sequence (P35372 whole entry) above
Series [21] deals with T3, human recombinant mu opioid receptor. Briefly: cell-based or functional assay.
Series [22] concerns the target human recombinant delta opioid receptor (human, UniProt P41143 1-372). Briefly: radioligand binding.
Series [23] has as its target human recombinant kappa opioid receptor (human, UniProt P41145 1-380). Briefly: radioligand binding.
Series [24] has as its target T3, human recombinant mu opioid receptor. Briefly: radioligand binding. The source holds these as a separate data set.
The target in series [25] is human recombinant N/OFQ (NOP) receptor (human, UniProt P41146 1-370). As to the kind of experiment: radioligand binding.
Sequence of human recombinant N/OFQ (NOP) receptor (P41146 whole entry): as the sequence (P41146 whole entry) above
Setting [26] is: agonist stimulated over basal specific binding, mean ± S.E.M.

Like-named read-outs stand apart in the source and are kept apart here. Where no end group is shown, it is not given here. [ ]: non-standard residue; d: D form. Dmt = Cc1cc(O)cc(C)c1C[C@H](N)C(=O)O; PWT2 core = not defined here

T1 sequence (P41145 whole entry): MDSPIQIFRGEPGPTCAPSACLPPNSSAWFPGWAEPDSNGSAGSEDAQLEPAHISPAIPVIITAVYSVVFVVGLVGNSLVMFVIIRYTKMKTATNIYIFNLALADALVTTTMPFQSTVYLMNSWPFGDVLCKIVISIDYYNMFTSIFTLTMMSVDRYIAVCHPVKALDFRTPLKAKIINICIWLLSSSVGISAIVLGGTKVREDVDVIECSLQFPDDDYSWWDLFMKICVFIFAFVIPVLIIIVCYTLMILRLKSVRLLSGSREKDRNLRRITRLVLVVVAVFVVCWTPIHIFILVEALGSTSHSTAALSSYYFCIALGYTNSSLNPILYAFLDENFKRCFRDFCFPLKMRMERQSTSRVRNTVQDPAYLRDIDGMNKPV
Sequence of human recombinant delta opioid receptor (P41143 whole entry, stated change not applied): as the sequence (P41143 whole entry) above
Sequence of delta receptor (P41143 whole entry): as above
Sequence of human recombinant kappa opioid receptor (P41145 whole entry): as the sequence (P41145 whole entry) above
Sequence of human recombinant kappa receptor (P41145 whole entry): as above

Consider `Cc1cc(O)cc(C)c1C[C@H](N)C(=O)NCC(=O)NCC(=O)N[C@@H](Cc1ccccc1)C(=O)N[C@H](C(=O)NCC(=O)N[C@@H](C)C(=O)N[C@@H](CCCNC(=N)N)C(=O)N[C@@H](CCCCN)C(=O)N[C@@H](CO)C(=O)N[C@@H](C)C(=O)N[C@@H](CCCNC(=N)N)C(=O)N[C@@H](CCCCN)C(=O)N[C@@H](CSC1CC(=O)N(CCC(=O)NCCCN(CCCCN(CCCNC(=O)CCN2C(=O)CC(SC[C@H](NC(=O)[C@H](CCCCN)NC(=O)[C@H](CCCNC(=N)N)NC(=O)[C@H](C)NC(=O)[C@H](CO)NC(=O)[C@H](CCCCN)NC(=O)[C@H](CCCNC(=N)N)NC(=O)[C@H](C)NC(=O)CNC(=O)[C@@H](NC(=O)[C@H](Cc3ccccc3)NC(=O)CNC(=O)CNC(=O)[C@@H](N)Cc3c(C)cc(O)cc3C)[C@@H](C)O)C(N)=O)C2=O)CCCNC(=O)CCN2C(=O)CC(SC[C@H](NC(=O)[C@H](CCCCN)NC(=O)[C@H](CCCNC(=N)N)NC(=O)[C@H](C)NC(=O)[C@H](CO)NC(=O)[C@H](CCCCN)NC(=O)[C@H](CCCNC(=N)N)NC(=O)[C@H](C)NC(=O)CNC(=O)[C@@H](NC(=O)[C@H](Cc3ccccc3)NC(=O)CNC(=O)CNC(=O)[C@@H](N)Cc3c(C)cc(O)cc3C)[C@@H](C)O)C(N)=O)C2=O)CCCNC(=O)CCN2C(=O)CC(SC[C@H](NC(=O)[C@H](CCCCN)NC(=O)[C@H](CCCNC(=N)N)NC(=O)[C@H](C)NC(=O)[C@H](CO)NC(=O)[C@H](CCCCN)NC(=O)[C@H](CCCNC(=N)N)NC(=O)[C@H](C)NC(=O)CNC(=O)[C@@H](NC(=O)[C@H](Cc3ccccc3)NC(=O)CNC(=O)CNC(=O)[C@@H](N)Cc3c(C)cc(O)cc3C)[C@@H](C)O)C(N)=O)C2=O)C1=O)C(N)=O)[C@@H](C)O` (stereo partly shown) [PWT2-[Dmt^1], PWT2-[Dmt^1]N/OFQ(1-13)], for which the “Emax as stimulation factor, kappa” value in series [1] (setting [26]) came to 2.43 ± 0.08 fold. For the same molecule, the “α ± S.E.M. kappa” value in series [1] (intrinsic activity, dynorphin A = 1.00, n≥5) is recorded as 1.40 ± 0.11; in series [4], 0.86 ± 0.03. The “α ± S.E.M. mu, Gβ1-protein” value in [2] is on record as 1.43 ± 0.12. Besides, the Emax in [3] (CHO, read-out: maximal effects over basal, mu) was found to be 283 ± 3%. Further, the “α ± S.E.M. mu” value in [3] (calcium mobilization, intrinsic activity, dermorphin = 1.00) was determined as 0.87 ± 0.04; in series [8] (intrinsic activity, dermorphin = 1.00, n≥5) it was 0.98 ± 0.07. In addition, in series [3] (calcium mobilization, mu), the “lower potency compared to dermorphin” value worked out at 23 fold. Also, the “α ± S.E.M. delta” value in series [5] came to 0.87 ± 0.07; in [18] (intrinsic activity, DPDPE = 1.00), 0.80 ± 0.08. Further, in series [6], the “α ± S.E.M. NOP, Gβ1-protein” value turned out to be 1.04 ± 0.04. Also, the “NOP selectivity in in vitro functional assays” value in series [7] was 2 – 10 fold. Further, the “Emax as stimulation factor, mu” value in series [8] (setting [26]) is listed as 2.84 ± 0.11 fold. The “reduced potency compared to [Dmt^1]N/OFQ(1-13)-NH2” value in series [9] was in the range of 3 to 30 fold. Further, the “α ± S.E.M. NOP, β-arrestin2” value in [10] is recorded as 0.58 ± 0.10. In addition, the “α ± S.E.M. NOP” value stood at 1.23 ± 0.13 in series [11] and 0.98 ± 0.08 in [13] (intrinsic activity, N/OFQ = 1.00). Besides, the duration of antinociception worked out at 2 h in series [12] (0.3 nmol i.t.), 6 h in series [12] (1 nmol i.t.) and 24 h in [12] (3 nmol i.t.). Moreover, the “reduced potency compared to N/OFQ” value in series [13] (NOP) is given as 58 fold. Also, in series [14], the “scratching responses in 15-min observation period” value is reported as “did not significantly elicit scratching responses”. Besides, in series [15], the “lower affinity than the parent peptide” value was “approximately 10 fold”. Besides, in [16], the “overt side effects including sedation or motor impairment” value is recorded as “did not cause any overt side effects”. The “α ± S.E.M. mu, β-arrestin2” value in [17] was 0.82 ± 0.07. Also, the “potency lower than DPDPE” value in series [18] (delta) was 23 fold. In [19], the “loss of affinity at kappa compared to parent compound” value is listed as ~ 18 fold.

`O=C1CC[C@@]2(O)[C@H]3Cc4ccc(O)c5c4[C@@]2(CCN3CC2CC2)[C@H]1O5` [naltrexone, Naltrexone, reference compound]: the “effect of antagonist on i.t. PWT2-[Dmt^1] (3 nmol)-induced antinociception” value in series [12] (naltrexone 0.03 mg/kg s.c., given 1 h 10 min after PWT2-[Dmt^1]) was “inactive”.

B1: [Dmt^1]N/OFQ(1-13)-NH2 (peptide)
peptide: [Dmt]GGFTGARKSARK-NH2
modifications: N-terminus assumed
SMILES: Cc1cc(O)cc(C)c1C[C@H](N)C(=O)NCC(=O)NCC(=O)N[C@@H](Cc1ccccc1)C(=O)N[C@H](C(=O)NCC(=O)N[C@@H](C)C(=O)N[C@@H](CCCNC(=N)N)C(=O)N[C@@H](CCCCN)C(=O)N[C@@H](CO)C(=O)N[C@@H](C)C(=O)N[C@@H](CCCNC(=N)N)C(=O)N[C@@H](CCCCN)C(N)=O)[C@@H](C)O
With B1, the pKi is 10.4 in series [20]; 9.99 in series [22]; 10.4 in [23]; 10 in series [24]; 10.4 in [25]. In series [21], the “stimulation of [^35S]GTPγS binding, CHO mu membranes: Emax as stimulation factor” value (“stimulation of [^35S]GTPγS binding” below) came to 3.06 fold.

B2: PWT2-[Dmt^1]N/OFQ(1-13) (peptide)
peptide: [Dmt]GGFTGARKSARKC(PWT2 core)-NH2
modifications: reading uncertain; also: Cys14 joined to the PWT2 core by thio-Michael reaction
B2: the “stimulation of [^35S]GTPγS binding” value in series [21] came out at 2.84 fold. Besides, the pKi turned out to be 8.42 in series [22], 9.13 in [23], 9.25 in [24] and 9.13 in series [25].

B3: Dermorphin (peptide)
peptide: YAFGYPS
For B3, in series [21], the “stimulation of [^35S]GTPγS binding” value is 2.88 fold.
